The source made the active and inactive calls. The rule behind the calls is not given here.
Tests used:
[1] = test system: BV-2; assay: Inhibition of LPS-induced nitric oxide in mouse BV2 cells assessed as reduction in intracellular nitric oxide level at 1 uM preincubated with compound for 1 hr followed by LPS addition and measured after 24 hrs by cell analyser based assay (reference value: 145.7 +/- 4.4%); type: functional
[2] = test system: BV-2; assay: Cytoprotection against LPS-induced cell damage in mouse BV2 cells assessed as increase in cell viability at 1 uM preincubated with compound for 1 hr followed by LPS addition and measured after 24 hrs by cell analyser based assay (reference value: 80.6 +/- 1.2%); type: functional
[3] = test system: SH-SY5Y; assay: Cytotoxicity against human SH-SY5Y cells assessed as cell viability up to 5 uM after 24 hrs by MTT assay; type: cell-based
In short: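 SH-SY5Y cells, 2 × 10⁴/well, were allowed 24 h to attach, then exposed for 24 h to a series of concentrations (1.25–40). MTT (0.5 mg/mL in HBSS) was applied for 2 h at 37 °C, and formazan was dissolved in isopropanol and read at 570 nm (ref 690 nm). Results are % viability versus untreated cells.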

[4] = test system: SH-SY5Y; assay: Neuroprotection against amyloid beta (1 to 42 residues)-induced toxicity in human SH-SY5Y cells preincubated for 24 hrs followed by amyloid beta addition and measured after 4 hrs by MTT-based exocytosis assay; type: functional, cell-based
In short: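 Aβ1-42 was dissolved in hexafluoroisopropanol (1 mg/mL), sonicated, held 24 h at room temperature and lyophilised. SH-SY5Y cells, 3 × 10⁴/well, were pretreated 24 h with compound and then given Aβ1-42 oligomers for 4 h at 37 °C. MTT (0.5 mg/mL in HBSS) was applied for 1 h, granules were solubilised in 10% Tween-20, and absorbance read at 570 nm (ref 690).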

[5] = test system: BV-2; assay: Induction of H2S generation in mouse BV2 cells at 100 uM after 45 mins by WSP-1 fluorescence dye based spectrofluorimetric analysis; type: functional, cell-based
In short: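 BV-2 cells, 72 × 10³/well, were seeded serum-free 24 h before the assay and loaded with WSP-1 for 30 min. Dye was then replaced with compound in HEPES-buffered saline, pH 7.4 (vehicle DMSO 1%). Fluorescence was recorded for 45 min, and total H₂S release was expressed as AUC of fluorescence index. Data are mean ± SE, n=9, with diallyl disulfide as reference donor.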

[6] = test system: BV-2; assay: Antioxidant activity in mouse BV2 cells assessed as reduction in LPS-induced ROS release at 1 uM preincubated with compound for 1 hr followed by LPS addition and measured after 24 hrs by cell analyser based assay (reference value: 154 +/- 3.8%); type: functional; set-up: scale not given: the % may be the effect or the level left
[7] = test system: BV-2; assay: Inhibition of LPS-induced nitric oxide in mouse BV2 cells assessed as intracellular nitric oxide level at 1 uM preincubated with compound for 1 hr followed by LPS addition and measured after 24 hrs by cell analyser based assay (reference value: 145.7 +/- 4.4%); type: functional; set-up: scale not given: the % may be the effect or the level left
[8] = test system: SH-SY5Y; assay: Antioxidant activity in human SH-SY5Y cells assessed as increase in GSH level at 5 uM after 24 hrs by MCB-dye based fluorescence assay relative to control; type: functional
In short: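 SH-SY5Y cells, 2 × 10⁴/well, were allowed 24 h to attach, then given compound for 24 h at 37 °C in 5% CO₂. Medium was replaced with monochlorobimane for 30 min at 37 °C, and fluorescence read at ex 355/em 460 nm. Results are percent increase in GSH, mean ± SEM of three independent experiments.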

[9] = test system: SH-SY5Y; assay: Antioxidant activity in human SH-SY5Y cells assessed as inhibition of H2O2-induced intracellular ROS generation at 5 uM preincubated with compound for 24 hrs followed by H2O2 addition after 30 mins by DCFH-DA dye based fluorescence assay; type: functional, cell-based
In short: (§1)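 SH-SY5Y cells, 2 × 10⁴/well, were allowed 24 h to attach, then given compound for 24 h at 37 °C. They were loaded with DCFH-DA ([…]) for 30 min at room temperature and then challenged with H₂O₂ or t-BuOOH, each at 50 µM, for 30 min. Results are percent inhibition of oxidant-induced ROS, mean ± SEM, n=3 independent experiments.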

[10] = target: T1, Nuclear factor erythroid 2-related factor 2 (Homo sapiens) (UniProt Q16236); assay: Activation of Nrf2 in human SH-SY5Y cells at 5 uM after 1 to 6 hrs by ELISA method; type: cell-based
T1 sequence (whole entry): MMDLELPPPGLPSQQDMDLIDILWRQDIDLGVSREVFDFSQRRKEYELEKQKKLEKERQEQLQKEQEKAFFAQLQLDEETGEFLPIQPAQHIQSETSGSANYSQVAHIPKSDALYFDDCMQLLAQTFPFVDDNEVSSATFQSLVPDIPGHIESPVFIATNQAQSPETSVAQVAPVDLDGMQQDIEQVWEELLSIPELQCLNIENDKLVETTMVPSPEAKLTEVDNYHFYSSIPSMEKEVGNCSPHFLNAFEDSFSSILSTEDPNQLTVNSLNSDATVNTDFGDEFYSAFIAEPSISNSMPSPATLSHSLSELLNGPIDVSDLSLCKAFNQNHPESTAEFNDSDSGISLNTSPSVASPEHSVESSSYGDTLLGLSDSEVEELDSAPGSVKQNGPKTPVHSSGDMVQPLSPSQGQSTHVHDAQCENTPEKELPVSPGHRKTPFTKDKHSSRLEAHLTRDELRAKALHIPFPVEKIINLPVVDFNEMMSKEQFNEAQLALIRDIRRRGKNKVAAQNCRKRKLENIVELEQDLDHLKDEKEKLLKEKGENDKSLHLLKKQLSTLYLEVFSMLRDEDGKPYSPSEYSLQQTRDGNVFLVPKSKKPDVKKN
In short: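 SH-SY5Y cells, 2 × 10⁶ per dish, exposed to compound for 1, 3 and 6 h at 37 °C in 5% CO₂. Nuclear extracts were then taken and active Nrf2 measured by DNA-binding ELISA (antibody recognises ARE-bound Nrf2). Results are fold increase over matched untreated cells, mean ± SEM of three independent experiments, two-way ANOVA with Bonferroni.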

[11] = test system: SH-SY5Y; assay: Antioxidant activity in human SH-SY5Y cells assessed as inhibition of tert-butyl hydroperoxide-induced intracellular ROS generation at 5 uM preincubated with compound for 24 hrs followed by tert-butyl hydroperoxide addition after 30 mins by DCFH-DA dye based fluorescence assay; type: functional, cell-based; in short: as §1
[12] = test system: BV-2; assay: Antioxidant activity in mouse BV2 cells assessed as effect on LPS-induced ROS release at 1 uM preincubated with compound for 1 hr followed by LPS addition and measured after 24 hrs by cell analyser based assay (reference value: 154 +/- 3.8%); type: functional
[13] = test system: BV-2; assay: Cytoprotection against LPS-induced cell damage in mouse BV2 cells assessed as cell viability at 1 uM preincubated with compound for 1 hr followed by LPS addition and measured after 24 hrs by cell analyser based assay (reference value: 80.6 +/- 1.2%); type: functional; conditions: read-out: Activity

Row | Compound | inhibition [1] | Activity [2] | Activity [3] | Activity [4] | Activity [5] | Activity [6] | Activity [7] [%] | Activity [8] [%] | Activity [9] | Activity [10] | Activity [11] | Activity [12] | viability at 1 µM [13] [%]
1 | CCN(C)C(=O)Oc1cccc(CNC(=O)C[S+]([O-])CCCCN=C=S)c1 (stereo unspecified) | Active | Active | Non-Toxic | inactive | Active | 30 - 35% |  |  |  |  |  |  | 
2 | CCN(C)C(=O)Oc1cccc(CNC(=O)CSCCCCN=C=S)c1 | Active | Active | Non-Toxic | inactive | Active | 30 - 35% | 125.9 | 25.73 | Active | inactive | Active |  | 
3 | CCN(C)C(=O)Oc1cccc([C@H](C)N(C)C)c1 [RIVASTIGMINE] | Active |  |  |  | Active |  |  |  |  |  |  | inactive | 84
4 | CCN(C)C(=O)Oc1cccc(NC(=O)CSCCCCN=C=S)c1 | Active |  | Non-Toxic | inactive | Active | 30 - 35% | 114 | 35.6 | Active | Active | Active |  | 93
5 | CCN(C)C(=O)Oc1cccc(CCNC(=O)CSCCCCN=C=S)c1 | Active | Active | Non-Toxic | inactive | Active | 30 - 35% | 98.8 |  |  |  |  |  | 
6 | CCN(C)C(=O)Oc1cccc(NC(=O)C[S+]([O-])CCCCN=C=S)c1 (stereo unspecified) | Active | Active | Non-Toxic | inactive | Active | 30 - 35% |  |  |  |  |  |  | 
7 | C=CCSSCC=C |  |  |  |  | Active |  |  |  |  |  |  |  | 
8 | CCN(C)C(=O)Oc1cccc(CCNC(=O)C[S+]([O-])CCCCN=C=S)c1 (stereo unspecified) | Active |  | Non-Toxic | inactive | Active | 30 - 35% |  |  |  |  |  |  | 
